Measured values: ChEMBL document CHEMBL1255475, “Mutant prevention concentrations of four carbapenems against gram-negative rods” (2010)
Values after ≈ are worked out from the molar mass of the structure shown.

Assays:
Assay type in all cases: functional
Escherichia coli [1] = test: Antibacterial activity against beta-lactamase-negative Escherichia coli E409 […] by agar dilution method
Klebsiella pneumoniae [2] = test: Antibacterial activity against beta-lactamase-positive ESBL-negative Klebsiella pneumoniae E511 incubated up to 7 days by agar dilution method; conditions: E511, 168 h
Klebsiella pneumoniae [3] = test: Antibacterial activity against beta-lactamase-positive ESBL-positive Klebsiella pneumoniae E453 incubated up to 7 days by agar dilution method; conditions: E453, 168 h
Summary of the method: (§1)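 MIC by CLSI agar dilution, with quality-control strains in each run. Beta-lactamase status was set by 30 μg cefazolin Kirby-Bauer disk diffusion. ESBL status was set by cefotaxime and ceftazidime disks (30 μg) with and without clavulanic acid (10 μg).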

Escherichia coli [4] = test: Antibacterial activity against beta-lactamase-positive ESBL-negative Escherichia coli E484 assessed as mutant prevention concentration after overnight incubation
Summary of the method: (§2)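 Overnight growth on blood trypticase soy agar (35°C, air) was resuspended in 0.9% saline and counted on drug-free Mueller-Hinton agar. […] Colonies were retested by agar dilution to confirm mutants. MPC was the lowest concentration preventing resistant-mutant growth.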

Klebsiella pneumoniae [5] = test: Antibacterial activity against beta-lactamase-positive ESBL-positive Klebsiella pneumoniae E457 incubated up to 7 days by agar dilution method; conditions: E457, 168 h; summary of the method: as §1
Escherichia coli [6] = test: Antibacterial activity against beta-lactamase-negative Escherichia coli E424 assessed as mutant prevention concentration after overnight incubation
Escherichia coli [7] = test: Antibacterial activity against beta-lactamase-positive ESBL-positive Escherichia coli E459 assessed as mutant prevention concentration after overnight incubation; summary of the method: as §2
Klebsiella pneumoniae [8] = test: Antibacterial activity against beta-lactamase-negative Klebsiella pneumoniae E359 assessed as mutant prevention concentration after overnight incubation
Klebsiella pneumoniae [9] = test: Antibacterial activity against beta-lactamase-positive ESBL-negative Klebsiella pneumoniae E474 incubated up to 7 days by agar dilution method; conditions: E474, 168 h
Escherichia coli [10] = test: Antibacterial activity against beta-lactamase-negative Escherichia coli E350 assessed as mutant prevention concentration after overnight incubation
Klebsiella pneumoniae [11] = test: Antibacterial activity against beta-lactamase-negative Klebsiella pneumoniae E420 incubated up to 7 days by agar dilution method; conditions: E420, 168 h; summary of the method: as §1
Klebsiella pneumoniae [12] = test: Antibacterial activity against beta-lactamase-negative Klebsiella pneumoniae E362 incubated up to 7 days by agar dilution method; conditions: E362, 168 h
Klebsiella pneumoniae [13] = test: Antibacterial activity against beta-lactamase-negative Klebsiella pneumoniae E359 incubated up to 7 days by agar dilution method; conditions: E359, 168 h
Escherichia coli [14] = test: Antibacterial activity against beta-lactamase-negative Escherichia coli E348 assessed as mutant prevention concentration after overnight incubation
Klebsiella pneumoniae [15] = test: Antibacterial activity against beta-lactamase-negative Klebsiella pneumoniae E357 incubated up to 7 days by agar dilution method; conditions: E357, 168 h
Escherichia coli [16] = test: Antibacterial activity against beta-lactamase-positive ESBL-positive Escherichia coli E460 incubated up to 7 days by agar dilution method; conditions: E460, 168 h; summary of the method: as §1
Escherichia coli [17] = test: Antibacterial activity against beta-lactamase-positive ESBL-positive Escherichia coli E451 assessed as mutant prevention concentration after overnight incubation; summary of the method: as §2
Escherichia coli [18] = test: Antibacterial activity against beta-lactamase-positive ESBL-positive Escherichia coli E460 assessed as mutant prevention concentration after overnight incubation; summary of the method: as §2
Escherichia coli [19] = test: Antibacterial activity against beta-lactamase-negative Escherichia coli E345 incubated up to 7 days by agar dilution method; conditions: E345, 168 h
Klebsiella pneumoniae [20] = test: Antibacterial activity against beta-lactamase-negative Klebsiella pneumoniae E420 assessed as mutant prevention concentration after overnight incubation; summary of the method: as §2
Klebsiella pneumoniae [21] = test: Antibacterial activity against beta-lactamase-positive ESBL-negative Klebsiella pneumoniae E477 assessed as mutant prevention concentration after overnight incubation; summary of the method: as §2
Klebsiella pneumoniae [22] = test: Antibacterial activity against beta-lactamase-positive ESBL-negative Klebsiella pneumoniae E473 incubated up to 7 days by agar dilution method; conditions: E473, 168 h
Klebsiella pneumoniae [23] = test: Antibacterial activity against beta-lactamase-positive ESBL-negative Klebsiella pneumoniae E481 incubated up to 7 days by agar dilution method; conditions: E481, 168 h
Escherichia coli [24] = test: Antibacterial activity against beta-lactamase-positive ESBL-positive Escherichia coli E465 assessed as mutant prevention concentration after overnight incubation; summary of the method: as §2
Escherichia coli [25] = test: Antibacterial activity against beta-lactamase-positive ESBL-positive Escherichia coli E452 assessed as mutant prevention concentration after overnight incubation; summary of the method: as §2
Klebsiella pneumoniae [26] = test: Antibacterial activity against beta-lactamase-negative Klebsiella pneumoniae E361 incubated up to 7 days by agar dilution method; conditions: E361, 168 h
Klebsiella pneumoniae [27] = test: Antibacterial activity against beta-lactamase-positive ESBL-negative Klebsiella pneumoniae E509 assessed as mutant prevention concentration after overnight incubation; summary of the method: as §2
Klebsiella pneumoniae [28] = test: Antibacterial activity against beta-lactamase-positive ESBL-positive Klebsiella pneumoniae E453 assessed as mutant prevention concentration after overnight incubation; summary of the method: as §2
Klebsiella pneumoniae [29] = test: Antibacterial activity against beta-lactamase-positive ESBL-positive Klebsiella pneumoniae E476 assessed as mutant prevention concentration after overnight incubation; summary of the method: as §2
Klebsiella pneumoniae [30] = test: Antibacterial activity against beta-lactamase-negative Klebsiella pneumoniae E362 assessed as mutant prevention concentration after overnight incubation
Klebsiella pneumoniae [31] = test: Antibacterial activity against beta-lactamase-negative Klebsiella pneumoniae E417 incubated up to 7 days by agar dilution method; conditions: E417, 168 h; summary of the method: as §1
Klebsiella pneumoniae [32] = test: Antibacterial activity against beta-lactamase-positive ESBL-negative Klebsiella pneumoniae E507 incubated up to 7 days by agar dilution method; conditions: E507, 168 h
Summary of the method: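 MPC determination: overnight cultures on blood trypticase soy agar at 35°C in air were resuspended in 0.9% saline, and CFU were counted on drug-free Mueller-Hinton agar. […] Growth was retested by agar dilution to confirm mutants. MPC was the lowest concentration preventing resistant-mutant growth.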

Escherichia coli [33] = test: Antibacterial activity against beta-lactamase-positive ESBL-positive Escherichia coli E458 incubated up to 7 days by agar dilution method; conditions: E458, 168 h; summary of the method: as §1
Pseudomonas aeruginosa [34] = test: Antibacterial activity against Pseudomonas aeruginosa P323 assessed as mutant prevention concentration after overnight incubation
Acinetobacter baumannii [35] = test: Antibacterial activity against Acinetobacter baumannii A851 assessed as mutant prevention concentration after overnight incubation
Pseudomonas aeruginosa [36] = test: Antibacterial activity against Pseudomonas aeruginosa P335 assessed as mutant prevention concentration after overnight incubation
Acinetobacter baumannii [37] = test: Antibacterial activity against Acinetobacter baumannii A929 assessed as mutant prevention concentration after overnight incubation
Pseudomonas aeruginosa [38] = test: Antibacterial activity against Pseudomonas aeruginosa P349 assessed as mutant prevention concentration after overnight incubation
Pseudomonas aeruginosa [39] = test: Antibacterial activity against Pseudomonas aeruginosa P337 assessed as mutant prevention concentration after overnight incubation
Acinetobacter baumannii [40] = test: Antibacterial activity against Acinetobacter baumannii A849 assessed as mutant prevention concentration after overnight incubation
Pseudomonas aeruginosa [41] = test: Antibacterial activity against Pseudomonas aeruginosa P326 assessed as mutant prevention concentration after overnight incubation
Pseudomonas aeruginosa [42] = test: Antibacterial activity against Pseudomonas aeruginosa P365 assessed as mutant prevention concentration after overnight incubation
Acinetobacter baumannii [43] = test: Antibacterial activity against Acinetobacter baumannii A896 assessed as mutant prevention concentration after overnight incubation
Pseudomonas aeruginosa [44] = test: Antibacterial activity against Pseudomonas aeruginosa P334 assessed as mutant prevention concentration after overnight incubation

## C[C@@H](O)[C@H]1C(=O)N2C(C(=O)O)=C(S[C@@H]3CN[C@H](C(=O)Nc4cccc(C(=O)O)c4)C3)[C@H](C)[C@H]12
Escherichia coli [1]
  MIC: 0.016 µg/mL (≈ 0.0336 µM)
Klebsiella pneumoniae [2]
  MIC: 8 µg/mL (≈ 16.8 µM)
Klebsiella pneumoniae [3]
  MIC: 0.5 µg/mL (≈ 1.05 µM)
Escherichia coli [4]
  MPC: 128 µg/mL
Klebsiella pneumoniae [5]
  MIC: 0.03 µg/mL (≈ 0.0631 µM)
Escherichia coli [6]
  MPC: 0.06 µg/mL
Escherichia coli [7]
  MPC: 0.06 µg/mL
Klebsiella pneumoniae [8]
  MPC: 0.03 µg/mL
Klebsiella pneumoniae [9]
  MIC: 4 µg/mL (≈ 8.41 µM)
Escherichia coli [10]
  MPC: 0.03 µg/mL
Klebsiella pneumoniae [11]
  MIC: 0.008 µg/mL (≈ 0.0168 µM)
Klebsiella pneumoniae [12]
  MIC: 0.016 µg/mL (≈ 0.0336 µM)
Klebsiella pneumoniae [13]
  MIC: 0.016 µg/mL (≈ 0.0336 µM)
Escherichia coli [14]
  MPC: 0.03 µg/mL
Klebsiella pneumoniae [15]
  MIC: 0.008 µg/mL (≈ 0.0168 µM)
Escherichia coli [16]
  MIC: 0.125 µg/mL (≈ 0.263 µM)
Escherichia coli [17]
  MPC: 1 µg/mL
Escherichia coli [18]
  MPC: 0.5 µg/mL
Escherichia coli [19]
  MIC: 0.008 µg/mL (≈ 0.0168 µM)
Klebsiella pneumoniae [20]
  MPC: 0.03 µg/mL
Klebsiella pneumoniae [21]
  MPC: 32 µg/mL
Klebsiella pneumoniae [22]
  MIC: 8 µg/mL (≈ 16.8 µM)
Klebsiella pneumoniae [23]
  MIC: 4 µg/mL (≈ 8.41 µM)
Escherichia coli [24]
  MPC: 8 µg/mL
Escherichia coli [25]
  MPC: 0.25 µg/mL
Klebsiella pneumoniae [26]
  MIC: 0.016 µg/mL (≈ 0.0336 µM)
Klebsiella pneumoniae [27]
  MPC: 64 µg/mL
Klebsiella pneumoniae [28]
  MPC: 1 µg/mL
Klebsiella pneumoniae [29]
  MPC: 32 µg/mL
Klebsiella pneumoniae [30]
  MPC: 0.06 µg/mL
Klebsiella pneumoniae [31]
  MIC: 0.008 µg/mL (≈ 0.0168 µM)
Klebsiella pneumoniae [32]
  MIC: 8 µg/mL (≈ 16.8 µM)
Escherichia coli [33]
  MIC: 0.03 µg/mL (≈ 0.0631 µM)

## C[C@@H](O)[C@H]1C(=O)N2C(C(=O)O)=C(S[C@@H]3CN[C@H](CNS(N)(=O)=O)C3)[C@H](C)[C@H]12 [DORIPENEM]
Escherichia coli [1]
  MIC: 0.03 µg/mL (≈ 0.0713 µM)
Klebsiella pneumoniae [2]
  MIC: 2 µg/mL (≈ 4.76 µM)
Klebsiella pneumoniae [3]
  MIC: 0.06 µg/mL (≈ 0.143 µM)
Escherichia coli [4]
  MPC: 8 µg/mL
Klebsiella pneumoniae [5]
  MIC: 0.06 µg/mL (≈ 0.143 µM)
Escherichia coli [6]
  MPC: 0.06 µg/mL
Pseudomonas aeruginosa [34]
  MPC: 4 µg/mL
Escherichia coli [7]
  MPC: 0.125 µg/mL
Acinetobacter baumannii [35]
  MPC: 16 µg/mL
Klebsiella pneumoniae [8]
  MPC: 0.125 µg/mL
Klebsiella pneumoniae [9]
  MIC: 2 µg/mL (≈ 4.76 µM)
Escherichia coli [10]
  MPC: 0.125 µg/mL
Klebsiella pneumoniae [11]
  MIC: 0.06 µg/mL (≈ 0.143 µM)
Klebsiella pneumoniae [12]
  MIC: 0.06 µg/mL (≈ 0.143 µM)
Pseudomonas aeruginosa [36]
  MPC: 16 µg/mL
Klebsiella pneumoniae [13]
  MIC: 0.06 µg/mL (≈ 0.143 µM)
Acinetobacter baumannii [37]
  MPC: 4 µg/mL
Escherichia coli [14]
  MPC: 0.06 µg/mL
Klebsiella pneumoniae [15]
  MIC: 0.06 µg/mL (≈ 0.143 µM)
Escherichia coli [16]
  MIC: 0.03 µg/mL (≈ 0.0713 µM)
Pseudomonas aeruginosa [38]
  MPC: 8 µg/mL
Escherichia coli [17]
  MPC: 0.06 µg/mL
Escherichia coli [18]
  MPC: 0.125 µg/mL
Pseudomonas aeruginosa [39]
  MPC: 8 µg/mL
Escherichia coli [19]
  MIC: 0.03 µg/mL (≈ 0.0713 µM)
Klebsiella pneumoniae [20]
  MPC: 0.06 µg/mL
Klebsiella pneumoniae [21]
  MPC: >64 µg/mL
Klebsiella pneumoniae [22]
  MIC: 2 µg/mL (≈ 4.76 µM)
Acinetobacter baumannii [40]
  MPC: 16 µg/mL
Klebsiella pneumoniae [23]
  MIC: 2 µg/mL (≈ 4.76 µM)
Escherichia coli [24]
  MPC: 0.5 µg/mL
Escherichia coli [25]
  MPC: 0.125 µg/mL
Pseudomonas aeruginosa [41]
  MPC: 16 µg/mL
Klebsiella pneumoniae [26]
  MIC: 0.06 µg/mL (≈ 0.143 µM)
Pseudomonas aeruginosa [42]
  MPC: 8 µg/mL
Acinetobacter baumannii [43]
  MPC: 1 µg/mL
Klebsiella pneumoniae [27]
  MPC: >64 µg/mL
Klebsiella pneumoniae [28]
  MPC: 0.125 µg/mL
Klebsiella pneumoniae [29]
  MPC: 8 µg/mL
Klebsiella pneumoniae [30]
  MPC: 0.125 µg/mL
Klebsiella pneumoniae [31]
  MIC: 0.06 µg/mL (≈ 0.143 µM)
Klebsiella pneumoniae [32]
  MIC: 2 µg/mL (≈ 4.76 µM)
Pseudomonas aeruginosa [44]
  MPC: >2 µg/mL
Escherichia coli [33]
  MIC: 0.03 µg/mL (≈ 0.0713 µM)
